Reference: ChEMBL document CHEMBL3808289, “Discovery of a Selective Series of Inhibitors of Plasmodium falciparum HDACs” (ACS Med Chem Lett, 2016)
Calls of active or inactive are those of the source. The rule behind the calls is not given here.

Key:
Plasmodium falciparum = experiment: Antimalarial activity against Plasmodium falciparum 3D7 infected human erythrocytes assessed as parasite growth inhibition after 72 hrs by spectrophotometry; type: functional, organism-based; settings: 3D7, 72 h
Outline: (§1)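 Cell-based read-outs (parasite growth in erythrocytes; class I HDAC activity in HeLa) were run with multiple repetitions of each assay to limit variability.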

HDAC1 = experiment: Selectivity index, ratio of IC50 for HDAC1 in human HeLa cells to EC50 for Plasmodium falciparum 3D7 infected human erythrocytes; type: toxicity, cell-based; settings: read-out: Ratio IC50/EC50
[1] = Inhibition of class 1 histone deacetylase in human HeLa cells using FLUOR DE LYS as fluorescent substrate after 4 hrs by spectrophotometry; type: cell-based; outline: as §1
Histone deacetylase 1 = Histone deacetylase 1 (Homo sapiens, UniProt Q13547); experiment: Inhibition of recombinant human His-tagged HDAC1 expressed in insect cells preincubated for 10 mins followed by addition of FLUOR DE LYS as fluorescent substrate measured after 1 hr by spectrophotometry
[2] = Oral bioavailability in NMRI mouse at 10 mg/kg; type: ADME, organism-based; settings: in vivo
Plasma = experiment: Drug uptake in NMRI mouse plasma at 10 mg/kg, po; type: ADME, organism-based; settings: in vivo
[3] = Clearance in NMRI mouse plasma 2 mg/kg, iv by LC-MS/MS analysis; type: ADME, organism-based
[4] = test system: Plasmodium falciparum 3D7; experiment: Inhibition of recombinant Plasmodium falciparum 3D7 Flag-tagged HDAC1 Y301H mutant assessed as loss of enzyme activity
Outline: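 The Y301H mutant is a putative catalytic-site mutant of PfHDAC1. It was expressed as a Flag-fusion in insect or mammalian cells and purified on anti-Flag affinity gel. Deacetylase activity was measured in vitro with fluorogenic substrates, alongside wild-type PfHDAC1.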

[5] = Clearance in NMRI mouse plasma; type: ADME, organism-based

Histone deacetylase 1, sequence (Q13547 whole entry): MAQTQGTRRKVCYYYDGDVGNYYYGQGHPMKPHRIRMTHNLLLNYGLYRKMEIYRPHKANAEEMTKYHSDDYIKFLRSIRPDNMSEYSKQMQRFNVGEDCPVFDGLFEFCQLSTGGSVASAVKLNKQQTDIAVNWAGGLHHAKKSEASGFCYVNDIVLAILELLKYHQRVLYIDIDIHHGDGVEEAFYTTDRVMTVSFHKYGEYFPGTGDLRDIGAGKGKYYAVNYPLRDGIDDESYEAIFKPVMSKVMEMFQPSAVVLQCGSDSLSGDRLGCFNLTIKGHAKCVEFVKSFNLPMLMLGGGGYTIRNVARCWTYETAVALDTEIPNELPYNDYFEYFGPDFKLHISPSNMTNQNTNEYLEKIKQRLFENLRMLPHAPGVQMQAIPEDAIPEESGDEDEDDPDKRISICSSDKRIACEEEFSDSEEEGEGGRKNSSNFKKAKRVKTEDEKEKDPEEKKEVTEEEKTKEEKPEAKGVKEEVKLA

| IC50 [1] | IC50 (Histone deacetylase 1) | bioavailability [2] | SMILES | EC50 (Plasmodium falciparum) | selectivity ratio (HDAC1) | Drug uptake (Plasma) | clearance [3] | inhibition [4] | clearance [5] |
| --- | --- | --- | --- | --- | --- | --- | --- | --- | --- |
| 1700 nM | 320 nM | – | CNC(=O)CCCCC[C@H](NC(=O)c1cncs1)c1ncc(-c2ccc3ccccc3c2)[nH]1 | 300 nM | 5.7 | – | – | – | – |
| 6330 nM | 1280 nM | – | CNC(=O)CCCCC[C@H](NC(=O)c1cncs1)c1ncc(-c2ccc3[nH]ccc3c2)[nH]1 | 330 nM | 19 | – | – | – | – |
| > 25000 nM | > 2500 nM | – | CNC(=O)CCCCC[C@H](NC(=O)c1cncs1)c1ncc(-c2cccc3cccnc23)[nH]1 | 8280 nM | > 3 | – | – | – | – |
| > 25000 nM | > 5000 nM | – | CNC(=O)CCCCC[C@H](NC(=O)c1cncs1)c1ncc(-c2ccc3[nH]nnc3c2)[nH]1 | 10000 nM | > 2.5 | – | – | – | – |
| > 25000 nM | > 2500 nM | – | CNC(=O)CCCCC[C@H](NC(=O)c1cncs1)c1ncc(-c2ccc3[nH]cnc3c2)[nH]1 | 12000 nM | > 2.1 | – | – | – | – |
| 4750 nM | 600 nM | – | CNC(=O)CCCCC[C@H](NC(=O)c1cncs1)c1ncc(-c2ccc3ccncc3c2)[nH]1 | 270 nM | 18 | – | – | – | – |
| 8130 nM | 2160 nM | – | CNC(=O)CCCCC[C@H](NC(=O)c1cncs1)c1ncc(-c2ccc(-c3cscn3)cc2)[nH]1 | 570 nM | 14 | – | – | – | – |
| 7630 nM | 2120 nM | – | CNC(=O)CCCCC[C@H](NC(=O)c1cncs1)c1ncc(-c2ccc3[nH]ncc3c2)[nH]1 | 630 nM | 12 | – | – | – | – |
| > 25000 nM | > 2500 nM | – | CNC(=O)CCCCC[C@H](NC(=O)c1cncs1)c1ncc(-c2cc3ccccc3[nH]c2=O)[nH]1 | 500 nM | > 54 | – | – | – | – |
| > 25000 nM | > 5000 nM | – | CNC(=O)CCCCC[C@H](NC(=O)c1cncs1)c1ncc(-c2ccc3cccnc3c2)[nH]1 | 3810 nM | > 6.6 | – | – | – | – |
| 20500 nM | 2490 nM | – | CNC(=O)CCCCC[C@H](NC(=O)c1cncs1)c1ncc(-c2ccc(-n3cccn3)cc2)[nH]1 | 900 nM | 23 | – | – | – | – |
| > 25000 nM | > 5000 nM | – | CNC(=O)CCCCC[C@H](NC(=O)c1cncs1)c1ncc(-c2ccc(-c3ccccc3)cc2)[nH]1 | 7570 nM | > 3.3 | – | – | – | – |
| > 25000 nM | 23900 nM | – | CNC(=O)CCCCC[C@H](NC(=O)c1cncs1)c1ncc(-c2ccc3ccccc3c2C)[nH]1 | 23700 nM | > 1 | – | – | – | – |

Second part, the compound before the results:

| SMILES | IC50 [1] | IC50 (Histone deacetylase 1) | bioavailability [2] | EC50 (Plasmodium falciparum) | selectivity ratio (HDAC1) | Drug uptake (Plasma) | clearance [3] | inhibition [4] | clearance [5] |
| --- | --- | --- | --- | --- | --- | --- | --- | --- | --- |
| CNC(=O)CCCCC[C@H](NC(=O)c1cncs1)c1ncc(-c2cc3ccccc3nc2OC)[nH]1 | 890 nM | – | 10% | 570 nM | – | – | – | – | – |
| CNC(=O)CCCCC[C@H](NC(=O)c1cncs1)c1ncc(-c2ccc3cc(C(F)(F)F)ncc3c2)[nH]1 | 2040 nM | 290 nM | – | 100 nM | 20 | – | – | – | – |
| CNC(=O)CCCCC[C@H](NC(=O)C12CCN(CC1)CC2)c1ncc(-c2cc3ccccc3nc2OC)[nH]1 | 2450 nM | 250 nM | – | 520 nM | 4.7 | Not Active | 10 mL/min/kg | – | – |
| CNC(=O)CCCCC[C@H](NC(=O)Cn1ccnn1)c1ncc(-c2cc3ccccc3nc2OC)[nH]1 | 6650 nM | 1760 nM | 20% | 1760 nM | 3.8 | – | – | – | – |
| CNC(=O)CCCCC[C@H](NC(=O)c1cncs1)c1ncc(-c2ccc3ccnc(OC)c3c2)[nH]1 | 20100 nM | 2620 nM | – | 4860 nM | 4.1 | – | – | – | – |
| CNC(=O)CCCCC[C@H](NC(=O)c1cncs1)c1ncc(-c2ccc3cc(OC)ncc3c2)[nH]1 | 1370 nM | 390 nM | – | 100 nM | 14 | – | – | – | – |
| CCC(=O)CCCCC[C@H](NC(=O)C12CCN(CC1)CC2)c1ncc(-c2ccc3ccccc3c2)[nH]1 | 94 nM | 1.4 nM | – | 38 nM | 2.5 | – | – | – | – |
| CCC(=O)CCCCC[C@H](NC(=O)C1CN(C)C1)c1ncc(-c2cc3ccccc3nc2OC)[nH]1 | – | – | – | – | – | – | – | inactive | – |
| CNC(=O)CCCCC[C@H](NC(=O)C12CCN(CC1)CC2)c1ncc(-c2ccc3ccccc3c2)[nH]1 | 3770 nM | 340 nM | – | 310 nM | 12 | Not Active | – | – | 60 mL/min/kg |
